Experimental data published in ChEMBL document CHEMBL3739411, “Cytotoxic Illudane Sesquiterpenes from the Fungus Granulobasidium vellereum (Ellis and Cragin) Jülich” (J Nat Prod, 2015).

How the values were obtained:
[1] = Half life of the compound in aqueous HCl; type: physicochemical
In short: (§1)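 Compound dissolved in 2 M HCl at room temperature; reaction followed spectrophotometrically at 318 nm and by LC-HRESIMS. First-order rate constant k (min⁻¹) and t1/2 (min) derived from the decay.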

[2] = Chemical reactivity of the compound in aqueous HCl assessed as reaction rate; type: physicochemical; conditions: buffer; in short: as §1
[3] = Drug level in phosphate buffer treated with (3S,7R)-Illudin M at pH 5.4 in presence of cysteine; type: physicochemical
In short: (§2)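 Compound was incubated with L-cysteine in 50 mM buffer at pH 5.4 at room temperature. The reaction was followed for 3 h by UV absorbance at 318 nm and by LC-HRESIMS (C18, 10−90% aqueous MeCN gradient). Reaction half-life was taken from the time course.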

MT4 = test: Cytotoxicity against human MT4 cells assessed as viable cells after 6 days by XTT assay; type: functional; conditions: MT4, 144 h
In short: (§3)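 Cells seeded at 2 × 10⁴ cells/well in 96-well plates; test substances added next day in duplicate. CC50 is the concentration giving 50% viability relative to untreated control cells. Positive control included.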

[4] = Cytotoxicity against human HuH7 cells assessed as viable cells after 6 days by XTT assay; type: functional; conditions: Huh-7, 144 h; in short: as §3
[5] = Half life of the compound in phosphate buffer at pH 5.4 in presence of cysteine; type: ADME; conditions: phosphate buffer with cysteine
[6] = Drug level in phosphate buffer treated with (3S,7S)-Illudin M at pH 5.4 in presence of cysteine; type: physicochemical; in short: as §2

| Structure (SMILES) | half-life [1] [min] | K [2] [×10⁻³ /min] | CC50 (MT4) [nM] | CC50 [4] [nM] | other results |
| --- | --- | --- | --- | --- | --- |
| CC1=C2C(=CC(C)(C)[C@@H]2O)C(=O)[C@](C)(O)C12CC2 [ILLUDIN M] | 147 | 4.7 | – | – | – |
| Cc1c(O)c2c(c(C)c1CCO)[C@H](O)C(C)(C)[C@H]2SC[C@H](N)C(=O)O | – | – | – | – | Drug metabolism [3]: metabolite_detected |
| CC1=C2C(=CC(C)(C)[C@H]2O)C(=O)[C@@](C)(O)C12CC2 | 170 | 4.1 | 120 | 1300 | half-life [5]: 27 min |
| CC1=C2C(=CC(C)(C)[C@@H]2O)C(=O)[C@@](C)(O)C12CC2 | 38 | 12 | 14 | 380 | half-life [5]: 5.6 min |
| CC1=C2C(=C[C@@](C)(CO)[C@@H]2O)C(=O)[C@@](C)(O)C12CC2 | – | – | 23 | 98 | – |
| CC1(C)C=C2C=C(CO)C3(CC3)[C@](C)(O)[C@H]2C1 | – | – | 110000 | 240000 | – |
| COc1nc(N)nc2c1ncn2[C@@H]1O[C@H](COP(=O)(N[C@H](C)C(=O)OCC(C)(C)C)Oc2ccc3ccccc3c2)[C@@H](O)[C@@]1(C)O (stereo partly drawn) | – | – | 3000 | 3000 | – |
| CC1=CC2=C[C@@](C)(CO)C[C@@H]2[C@@](C)(O)C12CC2 | – | – | > 400000 | > 400000 | – |
| Cc1c(O)c2c(c(C)c1CCO)[C@@H](O)C(C)(C)[C@H]2SC[C@H](N)C(=O)O | – | – | – | – | Drug metabolism [6]: metabolite_detected |
| Cc1c(O)c2c(c(C)c1CCO)[C@H](O)C(C)(C)[C@@H]2SC[C@H](N)C(=O)O | – | – | – | – | Drug metabolism [3]: metabolite_detected |
